Source: ChEMBL document CHEMBL3758180, “Synthesis of mixed MOR/KOR efficacy cyclic opioid peptide analogs with antinociceptive activity after systemic administration” (Eur J Med Chem, 2016)
Activity calls are given as the source filed them. Positions of bridges follow the written chain, without caps; N, C: chain ends. Non-standard residues stand in square brackets, D forms with d. Residues, ends and D or L forms follow the SMILES beside them. d1Nal = N[C@H](Cc1cccc2ccccc12)C(=O)O; d2Nal = N[C@H](Cc1ccc2ccccc2c1)C(=O)O; Dmt = Cc1cc(O)cc(C)c1C[C@H](N)C(=O)O

What was measured:
[1] = molecular target: T1, Delta-type opioid receptor (Homo sapiens, UniProt P41143); assay: Agonist activity at human recombinant DOR expressed in CHO cells assessed as calcium mobilization by Fluo-4 AM based fluorescence analysis relative to DPDPE; type: functional, cell-based
Summary of the method: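 CHO cells stably co-expressing human recombinant DOR and chimeric Gαqi5 (G66D variant); intracellular calcium rise measured across concentration-response curves. Agonist potency as pEC50; efficacy as intrinsic activity α, ratio of ligand Emax to standard agonist (DPDPE) Emax. Mean ± SEM, at least 3 separate experiments in duplicate.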

[2] = molecular target: Kappa-type opioid receptor (Cavia porcellus, UniProt P41144); assay: Displacement of [3H]nor-BNI from KOR in Dunkin Hartley guinea pig brain homogenates by liquid scintillation counting analysis; type: tissue-based
[3] = Retention time of compound by RP-HPLC analysis; type: physicochemical
[4] = tested on: Mus musculus; assay: Antinociceptive activity in ip dosed BalbC albino mouse assessed as latency of jumping after 15 mins by hot-plate method; type: functional; details: for ED50: 0.25 h
[5] = tested on: Mus musculus; assay: Antinociceptive activity in BalbC albino mouse assessed as latency of jumping at 10 mg/kg, ip after 15 mins by hot-plate method; type: functional
[6] = molecular target: T2, Kappa-type opioid receptor (Homo sapiens, UniProt P41145); assay: Agonist activity at human recombinant KOR expressed in CHO cells assessed as calcium mobilization by Fluo-4 AM based fluorescence analysis relative to DynA; type: functional, cell-based
Summary of the method: (§1)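 CHO cells stably co-expressing human recombinant KOR and C-terminally modified Gαqi5; calcium mobilization concentration-response curves. pEC50 from curve fitting with Hill coefficient; intrinsic activity α as ligand Emax over Emax of standard agonist dynorphin A. Mean ± SEM of at least 3 separate experiments, each in duplicate.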

[7] = molecular target: Mu-type opioid receptor (Homo sapiens, UniProt P35372); assay: Agonist activity at human recombinant MOR expressed in CHO cells assessed as calcium mobilization by Fluo-4 AM based fluorescence analysis; type: functional, cell-based
[8] = molecular target: T1, Delta-type opioid receptor; assay: Agonist activity at human recombinant DOR expressed in CHO cells assessed as calcium mobilization by Fluo-4 AM based fluorescence analysis; type: functional, cell-based
[9] = tested on: Mus musculus; assay: Antinociceptive activity in icv dosed BalbC albino mouse assessed as latency of jumping after 10 mins by hot-plate method; type: functional
Summary of the method: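 Injection icv into left lateral ventricle (10 μL/animal) of hand-restrained mice; hot-plate test at 55 ± 0.5°C 10 min post-injection, jumping latency with 240 s cut-off. Response as %MPE = (t1 − t0)/(t2 − t0) × 100; ED50 by nonlinear regression; 7-10 animals per group.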

[10] = molecular target: T2, Kappa-type opioid receptor; assay: Agonist activity at human recombinant KOR expressed in CHO cells assessed as calcium mobilization by Fluo-4 AM based fluorescence analysis; type: functional, cell-based; summary of the method: as §1
[11] = molecular target: Delta-type opioid receptor (Rattus norvegicus, UniProt P33533); assay: Displacement of [3H][Ile5,6]deltorphin-2 from DOR in Wistar rat brain homogenates by liquid scintillation counting analysis; type: tissue-based
Summary of the method: (§2)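 Competition binding in brain membranes of adult male Wistar rats, [3H]DAMGO for MOR or [3H][Ile5,6]deltorphin-2 for DOR. IC50 from log dose-displacement curves, converted to Ki by Cheng-Prusoff. Mean ± SEM of three independent experiments in duplicate.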

[12] = Stability of compound in Wistar rat brain homogenate assessed as compound remaining after 90 mins by RP-HPLC analysis; type: ADME; details: read-out: Stability
Summary of the method: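 Peptide incubated with Wistar rat brain homogenate at 37°C, sampled at 0, 7.5, 15, 22.5, 30 and 90 min; remaining intact peptide quantified by RP-HPLC peak area %; value is amount left at 90 min.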

[13] = tested on: Mus musculus; assay: Antinociceptive activity in BalbC albino mouse assessed as latency of jumping at 3 mg/kg, ip after 30 to 60 mins by hot-plate method; type: functional, organism-based
Summary of the method: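 Time course after single ip dose of 3 mg/kg; hot-plate (55 ± 0.5°C) jump latency read at 15, 30, 45 and 60 min, 240 s cut-off. Expressed as %MPE from control, test and cut-off latencies; mean ± SEM, 7-10 mice per group, each tested once.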

[14] = molecular target: Mu-type opioid receptor (Rattus norvegicus, UniProt P33535); assay: Displacement of [3H]DAMGO from MOR in Wistar rat brain homogenates by liquid scintillation counting analysis; type: tissue-based; summary of the method: as §2
[15] = tested on: Mus musculus; assay: Antinociceptive activity in BalbC albino mouse assessed as latency of jumping at 3 mg/kg, ip after 15 mins by hot-plate method; type: functional, organism-based
[16] = molecular target: T1, Delta-type opioid receptor; assay: Agonist activity at human recombinant DOR expressed in CHO cells assessed as calcium mobilization up to 1 uM by Fluo-4 AM based fluorescence analysis; type: functional, cell-based

Kappa-type opioid receptor (Cavia porcellus, UniProt P41144), sequence (P41144 whole entry): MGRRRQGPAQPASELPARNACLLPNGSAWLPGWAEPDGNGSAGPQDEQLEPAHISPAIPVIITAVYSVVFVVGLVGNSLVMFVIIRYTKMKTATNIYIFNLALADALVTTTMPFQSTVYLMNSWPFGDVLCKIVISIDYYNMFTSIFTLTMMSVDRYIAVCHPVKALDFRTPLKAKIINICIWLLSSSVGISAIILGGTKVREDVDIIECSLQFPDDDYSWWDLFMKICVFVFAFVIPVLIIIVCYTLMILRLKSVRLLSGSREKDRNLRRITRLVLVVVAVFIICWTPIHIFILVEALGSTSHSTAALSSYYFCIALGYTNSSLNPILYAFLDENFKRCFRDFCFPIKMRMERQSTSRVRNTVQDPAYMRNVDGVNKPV
Mu-type opioid receptor (Rattus norvegicus, UniProt P33535), sequence (P33535 whole entry): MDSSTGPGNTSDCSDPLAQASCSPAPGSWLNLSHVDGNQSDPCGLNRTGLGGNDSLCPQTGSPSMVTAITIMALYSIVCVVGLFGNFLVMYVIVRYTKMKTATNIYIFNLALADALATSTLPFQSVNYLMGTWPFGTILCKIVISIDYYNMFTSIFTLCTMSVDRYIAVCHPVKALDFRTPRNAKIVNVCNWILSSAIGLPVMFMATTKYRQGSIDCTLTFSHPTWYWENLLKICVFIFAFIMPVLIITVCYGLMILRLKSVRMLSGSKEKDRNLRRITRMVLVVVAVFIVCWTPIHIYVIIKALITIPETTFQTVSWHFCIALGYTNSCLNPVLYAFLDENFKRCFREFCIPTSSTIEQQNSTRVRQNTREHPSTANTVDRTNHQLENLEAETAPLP
Mu-type opioid receptor (Homo sapiens, UniProt P35372), sequence (P35372 whole entry): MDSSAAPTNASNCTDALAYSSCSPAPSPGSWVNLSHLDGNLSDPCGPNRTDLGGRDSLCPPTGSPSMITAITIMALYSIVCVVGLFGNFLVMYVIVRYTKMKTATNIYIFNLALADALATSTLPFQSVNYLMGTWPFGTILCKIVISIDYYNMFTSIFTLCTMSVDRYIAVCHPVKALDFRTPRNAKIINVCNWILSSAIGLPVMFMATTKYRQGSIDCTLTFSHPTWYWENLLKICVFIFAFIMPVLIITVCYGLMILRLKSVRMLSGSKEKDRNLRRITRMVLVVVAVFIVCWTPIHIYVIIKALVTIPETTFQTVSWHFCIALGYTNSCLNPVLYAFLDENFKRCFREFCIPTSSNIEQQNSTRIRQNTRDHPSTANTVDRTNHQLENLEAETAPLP
T1 sequence (P41143 whole entry): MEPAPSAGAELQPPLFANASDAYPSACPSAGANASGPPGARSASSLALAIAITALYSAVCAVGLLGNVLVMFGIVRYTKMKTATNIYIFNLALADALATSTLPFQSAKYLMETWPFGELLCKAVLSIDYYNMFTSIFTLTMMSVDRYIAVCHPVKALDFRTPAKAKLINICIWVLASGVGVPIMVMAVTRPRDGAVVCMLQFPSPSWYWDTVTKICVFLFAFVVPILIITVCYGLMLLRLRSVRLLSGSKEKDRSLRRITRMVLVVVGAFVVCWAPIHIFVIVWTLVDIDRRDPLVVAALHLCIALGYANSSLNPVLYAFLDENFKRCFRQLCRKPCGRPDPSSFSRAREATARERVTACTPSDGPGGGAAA
Delta-type opioid receptor (Rattus norvegicus, UniProt P33533), sequence (P33533 whole entry): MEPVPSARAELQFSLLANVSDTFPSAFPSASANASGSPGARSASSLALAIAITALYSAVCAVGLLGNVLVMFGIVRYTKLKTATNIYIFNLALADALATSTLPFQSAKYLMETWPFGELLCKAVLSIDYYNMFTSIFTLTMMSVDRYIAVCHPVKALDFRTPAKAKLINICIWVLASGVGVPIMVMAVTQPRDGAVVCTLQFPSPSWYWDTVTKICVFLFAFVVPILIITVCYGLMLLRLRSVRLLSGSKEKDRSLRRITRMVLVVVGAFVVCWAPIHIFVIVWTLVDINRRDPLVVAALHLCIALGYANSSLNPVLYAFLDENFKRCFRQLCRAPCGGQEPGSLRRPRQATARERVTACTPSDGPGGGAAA
T2 sequence (P41145 whole entry): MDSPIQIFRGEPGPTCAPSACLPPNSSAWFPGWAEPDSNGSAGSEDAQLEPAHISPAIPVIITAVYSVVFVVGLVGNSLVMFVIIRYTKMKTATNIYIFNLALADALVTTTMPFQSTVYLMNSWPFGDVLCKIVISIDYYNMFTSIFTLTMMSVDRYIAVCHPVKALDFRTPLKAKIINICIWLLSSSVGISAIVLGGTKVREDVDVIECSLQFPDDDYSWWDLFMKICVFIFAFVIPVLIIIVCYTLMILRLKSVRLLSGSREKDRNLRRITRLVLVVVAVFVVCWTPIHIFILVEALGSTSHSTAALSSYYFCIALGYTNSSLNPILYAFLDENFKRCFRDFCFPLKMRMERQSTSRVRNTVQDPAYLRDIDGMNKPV

SMILES | Intrinsic activity [1] | Ki [2] | Retention_time [3] | Activity [4] | ED50 [4] | Activity [5] | Emax [6] | Intrinsic activity [6] | EC50 [7] | EC50 [8] | ED50 [9] | EC50 [10] | Ki [11] | remaining at 1.5 h [12] | Activity [13] | Ki [14] | Activity [15] | pEC50 [16]
CC[C@H](C)[C@H](NC(=O)[C@H](CCCNC(=N)N)NC(=O)[C@H](CCCNC(=N)N)NC(=O)[C@H](CC(C)C)NC(=O)[C@H](Cc1ccccc1)NC(=O)CNC(=O)CNC(=O)[C@@H](N)Cc1ccc(O)cc1)C(=O)N[C@@H](CCCNC(=N)N)C(=O)N1CCC[C@H]1C(=O)N[C@@H](CCCCN)C(=O)N[C@@H](CC(C)C)C(=O)N[C@@H](CCCCN)C(=O)O [ANALOG OF DYNORPHIN A] | 0.99 | – | – | – | – | – | – | – | – | – | – | – | – | – | – | – | – | –
Cc1cc(O)cc(C)c1C[C@H](N)C(=O)N[C@@H]1CCCCNC(=O)C[C@@H](C(N)=O)NC(=O)[C@@H](Cc2cccc3ccccc23)NC(=O)[C@H](Cc2ccccc2)NC1=O (H-[Dmt][dK]F[d1Nal]D-NH2; lactam 2-5) | 0.5 | 1.78 nM | 16.02 min | Dose-dependent effect | 1.16 mg/kg | 82% | 79% | 0.74 | 5.62 nM | 64.6 nM | 0.06 µg | 41.7 nM | 51.2 nM | 96% | inactive | 0.25 nM | Active | –
Cc1cc(O)cc(C)c1C[C@H](N)C(=O)N[C@@H]1CCCCNC(=O)C[C@@H](C(N)=O)NC(=O)[C@@H](Cc2ccc3ccccc3c2)NC(=O)[C@H](Cc2ccccc2)NC1=O (H-[Dmt][dK]F[d2Nal]D-NH2; lactam 2-5) | 0.31 | 1.02 nM | 16.1 min | Dose-dependent effect | 3.24 mg/kg | 55% | – | 0.44 | 3.63 nM | 53.7 nM | 0.08 µg | 102 nM | 110 nM | 95.6% | inactive | 0.44 nM | Active | –
NC(=O)[C@H](Cc1ccccc1)NC(=O)[C@H](Cc1ccccc1)NC(=O)[C@@H]1CCCN1C(=O)[C@@H](N)Cc1ccc(O)cc1 [ENDOMORPHIN 2] | – | – | 17.25 min | – | – | – | – | – | – | – | 1.82 µg | – | – | 0.61% | – | – | – | –
Cc1cc(O)cc(C)c1C[C@H](N)C(=O)N[C@@H]1CCCCNC(=O)C[C@@H](C(N)=O)NC(=O)[C@H](Cc2ccccc2)NC(=O)[C@@H](Cc2cccc3ccccc23)NC1=O | – | 56.6 nM | 16.21 min | – | – | 17% | – | 0.43 | 20 nM | – | 0.714 µg | 1290 nM | 9170 nM | 93.8% | – | 69.2 nM | – | inactive
Cc1cc(O)cc(C)c1C[C@H](N)C(=O)N[C@@H]1CCCCNC(=O)C[C@@H](C(N)=O)NC(=O)[C@H](Cc2ccccc2)NC(=O)[C@@H](Cc2ccc3ccccc3c2)NC1=O | – | 751 nM | 16.38 min | – | – | 24% | – | 0.31 | 11.5 nM | – | 0.533 µg | 1700 nM | 4250 nM | 85.4% | – | 16.8 nM | – | inactive
NC(=O)[C@@H]1CC(=O)NCCCC[C@@H](NC(=O)[C@@H](N)Cc2ccc(O)cc2)C(=O)N[C@@H](Cc2ccccc2)C(=O)N[C@@H](Cc2ccccc2)C(=O)N1 (H-Y[dK]FFD-NH2; lactam 2-5) | – | 1.12 nM | 20.5 min | Dose-dependent effect | < 0.01 mg/kg | 88% | 106% | 1 | 2.04 nM | – | 0.05 µg | 6.61 nM | 171 nM | 96% | inactive | 0.35 nM | Active | –
